Assay results taken from ChEMBL document CHEMBL1938280, “Weight loss effects of quaternary salts of 5-amino-1-(chloromethyl)-1,2-dihydro-3H-benz[e]indoles; structure-activity relationships” (Bioorg Med Chem, 2012).

Experiments:
Mus musculus [1] = assay: Induction of weight loss in C3H/HeN mouse at 1.4 umol/kg, ip after 60 days (reference value: 31.5 +/- 8.2 %); assay type: functional
Mus musculus [2] = assay: Induction of weight loss in C3H/HeN mouse at 0.47 umol/kg, ip after 60 days (reference value: 27.7 +/- 4.6 %); assay type: functional
Mus musculus [3] = assay: Induction of weight loss in C3H/HeN mouse at 4.2 umol/kg, ip after 60 days (reference value: 30.1 +/- 5.9 %); assay type: functional
Mus musculus [4] = assay: Toxicity in C3H/HeN mouse assessed as perceptible deterioration in health at 4.2 uM/kg, ip after 60 days; assay type: organism-based; conditions: in vivo, 1440 h
Outline: (§1)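 Male C3H/HeN mice, about 50 days old and in groups of 4, received one ip dose in 42% aqueous DMSO on day 1 after 7–10 days of baseline monitoring; vehicle-only animals served as controls. Food and water intake and body weight were recorded 2–3 times weekly for 60 days. General health was checked by observing clinical signs.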

Mus musculus [5] = assay: Toxicity in C3H/HeN mouse assessed as loss of appetite at 4.2 uM/kg, ip after 60 days; assay type: organism-based; conditions: in vivo, 1440 h; outline: as §1
Mus musculus [6] = assay: Toxicity in C3H/HeN mouse assessed as difficulty in eating at 4.2 uM/kg, ip after 60 days; assay type: organism-based; conditions: in vivo, 1440 h
Mus musculus [7] = assay: Toxicity in C3H/HeN mouse assessed as difficulty in drinking at 4.2 uM/kg, ip after 60 days; assay type: organism-based; conditions: in vivo, 1440 h
Mus musculus [8] = assay: Induction of weight loss in C3H/HeN mouse at 0.14 umol/kg, ip after 60 days (reference value: 41.6 +/- 8.7 %); assay type: functional
Mus musculus [9] = assay: Induction of weight loss in C3H/HeN mouse at 0.42 umol/kg, ip after 60 days (reference value: 23.6 +/- 3.7 %); assay type: functional
Mus musculus [10] = assay: Induction of weight loss in C3H/HeN mouse at 1.4 umol/kg, ip after 60 days (reference value: 26.1 +/- 7.9 %); assay type: functional
Mus musculus [11] = assay: Induction of weight loss in C3H/HeN mouse at 4.2 umol/kg, ip after 60 days (reference value: 26.1 +/- 7.8 %); assay type: functional
Mus musculus [12] = assay: Toxicity in C3H/HeN mouse assessed as mortality at 4.2 umol/kg, ip after 15 days; assay type: organism-based; conditions: in vivo, 360 h
Outline: (§2)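 Male C3H/HeN mice, about 50 days old, in groups of 4. Baseline body weight and food and water intake were recorded for 7–10 days before treatment. A single ip injection in 42% aqueous DMSO was given on day 1, with vehicle-only controls. Body weight and food and water intake were then monitored 2–3 times per week for 60 days, with deaths noted.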

Mus musculus [13] = assay: Toxicity in C3H/HeN mouse assessed as mortality at 4.2 umol/kg, ip; assay type: organism-based; conditions: in vivo; outline: as §2
Mus musculus [14] = assay: Induction of weight loss in C3H/HeN mouse at 4.2 umol/kg, ip after 60 days (reference value: 27.7 +/- 4.6 %); assay type: functional
Mus musculus [15] = assay: Induction of weight loss in C3H/HeN mouse at 12.6 umol/kg, ip after 60 days (reference value: 18.8 +/- 1.8 %); assay type: functional
Mus musculus [16] = assay: Induction of weight loss in C3H/HeN mouse at 37.8 umol/kg, ip after 60 days (reference value: 31.5 +/- 8.2 %); assay type: functional
Mus musculus [17] = assay: Induction of weight loss in C3H/HeN mouse at 37.8 umol/kg, ip after 60 days (reference value: 23.9 +/- 4.6 %); assay type: functional
Mus musculus [18] = assay: Induction of weight loss in C3H/HeN mouse at 50.2 umol/kg, ip after 60 days (reference value: 27.4 +/- 9.4 %); assay type: functional
Mus musculus [19] = assay: Toxicity in C3H/HeN mouse assessed as mortality at 117 umol/kg, ip; assay type: organism-based; conditions: in vivo; outline: as §2
Mus musculus [20] = assay: Induction of weight loss in C3H/HeN mouse at 37.8 umol/kg, ip after 60 days (reference value: 35.6 +/- 3.1 %); assay type: functional
Mus musculus [21] = assay: Induction of weight loss in C3H/HeN mouse at 4.2 umol/kg, ip after 60 days (reference value: 33.3 +/- 5.0 %); assay type: functional
Mus musculus [22] = assay: Toxicity in C3H/HeN mouse assessed as mortality at 12.6 umol/kg, ip; assay type: organism-based; conditions: in vivo; outline: as §2
Mus musculus [23] = assay: Induction of weight loss in C3H/HeN mouse at 12.6 umol/kg, ip after 60 days (reference value: 41.6 +/- 8.7 %); assay type: functional
Mus musculus [24] = assay: Induction of weight loss in C3H/HeN mouse at 377 umol/kg, ip after 60 days (reference value: 24.5 +/- 3.5 %); assay type: functional
Mus musculus [25] = assay: Induction of weight loss in C3H/HeN mouse at 1130 umol/kg, ip after 18 days (reference value: 12.8 +/- 1.5 %); assay type: functional

**Q.** How did the Activity (Mus musculus [1]) turn out when `Cn1c(C[N+](C)(C)Cc2ccc(/C=C/C(=O)N3CC(CCl)c4c3cc(N)c3ccccc43)cc2)ccc1[N+](=O)[O-].[Br-]` (centres undefined) was run?
**A.** Its Activity is 19%.

**Q.** And the Activity (Mus musculus [2])?
**A.** The Activity was 38.3%.

**Q.** What about the Activity (Mus musculus [3]) of the same compound?
**A.** The Activity was -4.1%.

**Q.** And the Activity (Mus musculus [4])?
**A.** Its Activity is “Non-toxic”.

**Q.** And the Activity (Mus musculus [5])?
**A.** The Activity was “Non-toxic”.

**Q.** What about the Activity (Mus musculus [6]) of the same compound?
**A.** The Activity was “Non-toxic”.

**Q.** And the Activity (Mus musculus [7])?
**A.** The Activity was “Non-toxic”.

**Q.** For `Cn1c(C[N+](C)(C)Cc2ccc(/C=C/C(=O)N3CC(CCl)c4c3cc(N)c3ccccc43)cc2)ccc1S(C)(=O)=O.[Br-]` (centres undefined), which Activity (Mus musculus [8]) is on record?
**A.** Its Activity is 44.1%.

**Q.** And the Activity (Mus musculus [9])?
**A.** Its Activity is -7.6%.

**Q.** And the Activity (Mus musculus [10])?
**A.** Its Activity is -22.8%.

**Q.** What does the source list for `CN(Cc1ccc(/C=C/C(=O)N2CC(CCl)c3c2cc(N)c2ccccc32)cc1)Cc1ccc([N+](=O)[O-])n1C` (centres undefined)?
**A.** Activity (Mus musculus [11]): 21%; Activity (Mus musculus [12]): Toxic

**Q.** Which results are given for `C[N+](C)(C)Cc1ccc(/C=C/C(=O)N2CC(CCl)c3c2cc(N)c2ccccc32)cc1.[Cl-]` (centres undefined)?
**A.** Activity (Mus musculus [2]): 17%; Activity (Mus musculus [13]): Toxic

**Q.** `Cn1c(C[N+](C)(C)Cc2ccc(/C=C/C(=O)N3CC(CCl)c4c3cc(O)c3ccccc43)cc2)ccc1[N+](=O)[O-].[Br-]` (centres undefined) was tested. Which Activity (Mus musculus [14]) did it give?
**A.** Its Activity is 18.8%.

**Q.** With `Cn1c(C[N+](C)(C)Cc2ccc(/C=C/C(=O)N3CC(CO)c4c3cc(N)c3ccccc43)cc2)ccc1[N+](=O)[O-].[Br-]` (centres undefined) as the compound, how does the Activity (Mus musculus [15]) read?
**A.** The Activity was 23.7%.

**Q.** And the Activity (Mus musculus [16])?
**A.** The Activity was 18.8%.

**Q.** With `Cn1c(C[N+](C)(C)Cc2ccc(/C=C/C(=O)N3CC(CO)c4c3cc(N)c3ccccc43)cc2)ccc1S(C)(=O)=O.[Br-]` (centres undefined) as the compound, how does the Activity (Mus musculus [17]) read?
**A.** The Activity was 36.8%.

**Q.** What about the Activity (Mus musculus [18]) of the same compound?
**A.** The Activity was 42.6%.

**Q.** And the Activity (Mus musculus [19])?
**A.** The Activity was “Toxic”.

**Q.** What does the source list for `CC1CN(C(=O)/C=C/c2ccc(C[N+](C)(C)Cc3ccc([N+](=O)[O-])n3C)cc2)c2cc(N)c3ccccc3c21.[Br-]` (centres undefined)?
**A.** Activity (Mus musculus [14]): 26%; Activity (Mus musculus [20]): 43.2%

**Q.** Which Activity (Mus musculus [20]) does the source give for `CC1CN(C(=O)/C=C/c2ccc(C[N+](C)(C)Cc3ccc(S(C)(=O)=O)n3C)cc2)c2cc(N)c3ccccc3c21.[Br-]` (centres undefined) here?
**A.** The Activity was 30.4%.

**Q.** For `Cn1c(C[N+](C)(C)CCCCCC(=O)N2CC(CCl)c3c2cc(N)c2ccccc32)ccc1S(C)(=O)=O.O=C([O-])C(F)(F)F` (centres undefined), which Activity (Mus musculus [21]) is on record?
**A.** Its Activity is 16.8%.

**Q.** What about the Activity (Mus musculus [22]) of the same compound?
**A.** The Activity was “Toxic”.

**Q.** What does the source list for `Cn1c(C[N+](C)(C)CCCCCCC(=O)N2CC(CCl)c3c2cc(N)c2ccccc32)ccc1S(C)(=O)=O.O=C([O-])C(F)(F)F` (centres undefined)?
**A.** Activity (Mus musculus [21]): 11.6%; Activity (Mus musculus [23]): 2.9%

**Q.** With `CN(N=O)C(=O)N[C@@H](C=O)[C@@H](O)[C@H](O)[C@H](O)CO` [STREPTOZOCIN] as the compound, how does the Activity (Mus musculus [24]) read?
**A.** Its Activity is 23.7%.

**Q.** What about the Activity (Mus musculus [25]) of the same compound?
**A.** The Activity was -22.1%.
